# According to ChEMBL document CHEMBL4616611, “Synthesis and biological evaluation of FICZ analogues as agonists of aryl hydrocarbon receptor” (Bioorg Med Chem Lett, 2020):
# Active and inactive are the calls of the source. The calls are words filed in the database; no cut-off is given here.
# How the values were obtained:
# CYP1A1 [1] = target: T1, CYP1A1 (Homo sapiens, UniProt P35869); assay: Agonist activity at AhR in human HepG2 cells assessed as induction of CYP1A1 activity at 0.13 nM using 7-ethoxyresorufin as substrate after 24 hrs by ethoxyresorufin-O-deethylase assay relative to DMSO; format: cell-based; conditions: probe 7-ethoxyresorufin, read-out: FC
# T1 sequence (P35869 whole entry): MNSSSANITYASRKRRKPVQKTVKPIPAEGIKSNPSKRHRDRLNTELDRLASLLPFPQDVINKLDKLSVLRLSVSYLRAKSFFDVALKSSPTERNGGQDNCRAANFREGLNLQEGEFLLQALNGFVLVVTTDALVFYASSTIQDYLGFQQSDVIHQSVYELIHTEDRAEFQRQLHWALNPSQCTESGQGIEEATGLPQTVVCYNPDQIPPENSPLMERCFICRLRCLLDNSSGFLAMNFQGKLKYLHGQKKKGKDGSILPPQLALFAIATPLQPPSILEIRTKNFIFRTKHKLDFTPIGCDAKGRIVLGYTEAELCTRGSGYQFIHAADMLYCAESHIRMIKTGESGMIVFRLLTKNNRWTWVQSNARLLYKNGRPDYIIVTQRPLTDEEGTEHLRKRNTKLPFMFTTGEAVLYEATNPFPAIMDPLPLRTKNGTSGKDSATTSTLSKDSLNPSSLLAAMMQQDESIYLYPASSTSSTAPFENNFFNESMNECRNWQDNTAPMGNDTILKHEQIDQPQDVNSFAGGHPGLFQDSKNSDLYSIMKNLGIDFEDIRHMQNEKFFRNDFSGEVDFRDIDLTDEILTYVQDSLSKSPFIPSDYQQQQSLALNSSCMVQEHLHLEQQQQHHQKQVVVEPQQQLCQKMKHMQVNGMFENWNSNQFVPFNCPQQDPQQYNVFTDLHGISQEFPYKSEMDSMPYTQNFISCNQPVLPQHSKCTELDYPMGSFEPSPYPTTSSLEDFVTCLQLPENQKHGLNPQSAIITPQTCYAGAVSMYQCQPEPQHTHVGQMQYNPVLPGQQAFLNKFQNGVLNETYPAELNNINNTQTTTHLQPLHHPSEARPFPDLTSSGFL
# In short: (§1)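 EROD read-out of CYP1A1 activity in HepG cells treated for 24 h with compound or vehicle (DMSO) at 0.13 nM, 3.2 nM and 80 nM. Activity is reported as fold induction over the DMSO-treated cells.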
# CYP1A1 [2] = target: T1, CYP1A1; assay: Agonist activity at AhR in human HepG2 cells assessed as induction of CYP1A1 activity at 3.2 nM using 7-ethoxyresorufin as substrate after 24 hrs by ethoxyresorufin-O-deethylase assay relative to DMSO; format: cell-based; conditions: probe 7-ethoxyresorufin, read-out: FC; in short: as §1
# CYP1A1 [3] = target: T1, CYP1A1; assay: Agonist activity at AhR in human HepG2 cells assessed as induction of CYP1A1 activity at 80 nM using 7-ethoxyresorufin as substrate after 24 hrs by ethoxyresorufin-O-deethylase assay relative to DMSO; format: cell-based; conditions: probe 7-ethoxyresorufin, read-out: FC; in short: as §1
# [4] = target: T2, Aryl hydrocarbon receptor (Homo sapiens, UniProt P35869); assay: Agonist activity at AhR in human HepG2 cells assessed as increase in CYP1A1 protein expression at 300 nM after 24 hrs by Western blot analysis; format: cell-based; conditions: hepg2, 24 h, 0.3 µM
# T2 sequence (P35869 whole entry): T1 sequence (P35869 whole entry)
# In short: (§2)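 HepG2 cells were exposed to a dose series for 24 h. CYP1A1 protein levels were then assessed by Western blotting.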
# [5] = target: T2, Aryl hydrocarbon receptor; assay: Agonist activity at AhR in human HepG2 cells assessed as induction of CYP1A1 expression after 24 hrs by ethoxyresorufin-O-deethylase assay; format: cell-based; conditions: for Activity: human, hepg2, 24 h
# In short: (§3)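 Full dose-response in the EROD assay. HepG2 cells were treated for 24 h across a concentration series, with FICZ as the reference agonist. CYP1A1 induction was read out and EC50 values were derived from the curves.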
# CYP1A1 [6] = target: T1, CYP1A1; assay: Agonist activity at AhR in human HepG2 cells assessed as induction of CYP1A1 activity at 0.13 nM using 7-ethoxyresorufin as substrate after 24 hrs by ethoxyresorufin-O-deethylase assay relative to 3-phenylbenzo[f]chromen-1-one; format: cell-based; conditions: probe 7-ethoxyresorufin, read-out: FC
# CYP1A1 [7] = target: T1, CYP1A1; assay: Agonist activity at AhR in human HepG2 cells assessed as induction of CYP1A1 activity at 3.2 nM using 7-ethoxyresorufin as substrate after 24 hrs by ethoxyresorufin-O-deethylase assay relative to 3-phenylbenzo[f]chromen-1-one; format: cell-based; conditions: probe 7-ethoxyresorufin, read-out: FC
# [8] = target: T2, Aryl hydrocarbon receptor; assay: Potency index, ratio of FICZ EC50 to test compound EC50 for agonist activity at AhR in human HepG2 cells assessed as increase in CYP1A1 expression after 24 hrs by ethoxyresorufin-O-deethylase assay; format: cell-based; conditions: hepg2, 24 h
# [9] = target: T2, Aryl hydrocarbon receptor; assay: Agonist activity at AhR in human HepG2 cells assessed as induction of CYP1A1 expression at <30 pM after 24 hrs by ethoxyresorufin-O-deethylase assay; format: cell-based; conditions: hepg2, 24 h; in short: as §3
# HepG2 = assay: Effect on AhR mRNA expression in human HepG2 cells assessed as 100 nM after 6 hrs by q-RT-PCR analysis; format: functional, cell-based
# In short: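 HepG2 cells were treated at 100 nM for 6 h. AhR and CYP1A1 mRNA levels were then quantified by qRT-PCR, normalized to GAPDH.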
# [10] = target: T2, Aryl hydrocarbon receptor; assay: Agonist activity at AhR in human HepG2 cells assessed as increase in CYP1A1 protein expression at 3 to 10 nM after 24 hrs by Western blot analysis; format: cell-based; conditions: hepg2, 24 h; in short: as §2
# [11] = target: T2, Aryl hydrocarbon receptor; assay: Agonist activity at AhR in human HepG2 cells assessed as increase in CYP1A1 protein expression after 24 hrs by Western blot analysis; format: cell-based; conditions: hepg2, 24 h; in short: as §2
Compound,"fold induction at 24 h, 0.00013 µM (CYP1A1 [1])","fold induction at 24 h, 0.0032 µM (CYP1A1 [2])","fold induction at 24 h, 0.08 µM (CYP1A1 [3])",also measured
O=c1cc(-c2ccccc2)oc2ccc3ccccc3c12 [BETA-NAPHTHOFLAVONE],0.8,1.1,11.2,Activity [4]: Active
Cn1c2ccccc2c2cc3c(c(C=O)c21)c1ccccc1n3Cc1ccccc1,1,4.2,27.5,
O=Cc1c2[nH]c3ccccc3c2cc2[nH]c3ccccc3c12,,,,Activity [5]: Dose-dependent effect
OCc1c2c(cc3c4ccccc4n(Cc4ccccc4)c13)[nH]c1ccccc12,0.4,0.7,3.6,
CCCn1c2ccccc2c2cc3[nH]c4ccccc4c3c(CO)c21,0.4,0.5,3.4,
Cn1c2ccccc2c2cc3[nH]c4ccccc4c3c(C=O)c21,27.3,88.9,82.4,EC50 [5]: 0.26 nM; Activity [5]: Dose-dependent effect; Ratio EC50 [8]: 8; Activity [9]: Active; Activity (HepG2): inactive; Activity [10]: Active; Activity [11]: Dose-dependent effect
CCn1c2ccccc2c2cc3[nH]c4ccccc4c3c(CO)c21,1.4,3.5,31.8,
CCCn1c2ccccc2c2c(C=O)c3c(cc21)c1ccccc1n3C,1.3,1.9,8.9,
OCc1c2c(cc3c4ccccc4n(CC4CC4)c13)[nH]c1ccccc12,0.3,0.5,2.6,

# Second part, led by results:
"fold induction at 24 h, 0.00013 µM (CYP1A1 [1])","fold induction at 24 h, 0.0032 µM (CYP1A1 [2])","fold induction at 24 h, 0.08 µM (CYP1A1 [3])",Compound,also measured
1.4,4.5,25.1,CCn1c2ccccc2c2c(C=O)c3c(cc21)c1ccccc1n3C,
3.8,13.4,59.2,OCc1c2[nH]c3ccccc3c2cc2[nH]c3ccccc3c12,"fold induction at 24 h, 0.00013 µM (CYP1A1 [6]): 5; fold induction at 24 h, 0.0032 µM (CYP1A1 [7]): 12"
5.3,26.7,62.6,Cn1c2ccccc2c2cc3[nH]c4ccccc4c3c(CO)c21,
1.6,3.4,39.4,Cn1c2ccccc2c2c(C=O)c3c(cc21)c1ccccc1n3C,
